Experimental data as given in publication PMC7304851 (Journal for Immunotherapy of Cancer, 2020).
“Also recorded” adds a separate entry of the source.

Columns and labels:
[1] = tested on: Pan02 pancreatic syngeneic tumor model; assay: Preclinical FDG-PET, Pan02 model; type: in vivo, mouse; conditions: data not shown
[2] = Phase 1 safety and tolerability; type: in vivo, human
FDG-avid tumor lesions = assay: 18FDG-PET metabolic response; type: in vivo, human
[3] = tested on: immune-cell infiltration in tumor; assay: Paired tumor biopsies: immunohistochemistry and TLDA gene expression; type: in vivo, human
advanced tumors = assay: Tumor response by irRECIST, survival and treatment duration; type: in vivo, human
[4] = tested on: EP4-regulated genes and immune-related circulating factors; assay: Blood gene expression, serum cytokines/chemokines, flow cytometry; type: in vivo, human
Outline: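 Patients with advanced tumors took oral drug once daily (125–750 mg) in 21-day cycles. mRNA isolated from blood was profiled on a 92-gene TaqMan Low Density Array panel. Serum/plasma levels of 36 immune-related circulating factors were measured by proteomics, ELISA and Meso Scale Discovery multiplex. Blood immune subsets were assessed by eight-color flow cytometry. Cycle 1 day 15 was compared with baseline by paired t-test.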

[5] = tested on: mouse syngeneic tumor models; conditions: dependent on myeloid cells and CD8+ T cells; cited from earlier work
[6] = Clinical pharmacokinetics in plasma; type: in vivo, human
[7] = tested on: 4T1 breast syngeneic tumor model; assay: Preclinical FDG-PET, 4T1 model; type: in vivo, mouse; conditions: 4T1 breast model, data not shown
macrophage infiltration = conditions: preclinical models; cited from earlier work
[8] = tested on: relapsed or refractory classical Hodgkin’s lymphoma; conditions: cited from earlier work
[9] = tested on: primary human peripheral blood mononuclear cells (PBMCs); assay: EP4 agonist in PBMCs, TNF-α and CXCL10 by RT-PCR; type: cell-based; conditions: PBMCs from healthy donors incubated with EP4 agonist
[10] = all patients, combined incidence
[11] = blood, on treatment versus baseline
[12] = cycle 1 day 15 compared with baseline

## C[C@H](NC(=O)c1c(C(F)F)nn(C)c1Oc1cccc(C(F)(F)F)c1)c1ccc(C(=O)O)cc1 [E7046]
[1]
  FDG-PET signal compared with vehicle treatment: decreased the FDG-PET signal
[2]; 750 mg dose cohort
  TEAE incidence diarrhea: 42.9%
  TEAE incidence fatigue: 42.9%
  TEAE incidence nausea: 42.9%
[2]; 125, 250, 500 and 750 mg orally once daily, cycle 1
  Dose-limiting toxicities (DLTs): No dose-limiting toxicities were observed; also recorded: no DLTs observed; also recorded: No DLTs were reported
[2]; 125 to 750 mg orally once daily
  Maximum tolerated dose (MTD): not reached
[2]; all patients
  fatal treatment-related TEAE: No patients experienced a fatal treatment-related TEAE
  patients who discontinued treatment due to TEAEs: 17%
  patients with grade ≥3 treatment-related TEAEs: 10%
[2]; all patients (3/30)
  patients with treatment-related SAEs: 10%
[2]; all patients (n=30)
  patients with at least 1 TEAE: 93%
[2]; [10]
  TEAE (all grades) diarrhea: 33.3%
  TEAE (all grades) fatigue: 36.7%
  TEAE (all grades) nausea: 30%
FDG-avid tumor lesions; 15 evaluable patients (3/15), SUVmax reduction ≥25%
  patients with partial metabolic response (18FDG-PET): 20%
FDG-avid tumor lesions; individual patient case
  FDG-PET signal reduction (partial metabolic response): 31%
FDG-avid tumor lesions; longest among all patients
  duration of treatment of the three patients with partial metabolic responses: 145 to 208 days
[3]; 10 paired biopsies, without reaching statistical significance
  tumor gene expression of TNF-α and CXCL10: upregulation
[3]; individual patient case
  increase in expression of CXCL10 in the tumor: ~ 20%
  increase in percentage of CD8+ T cells in the tumor: 31%
[3]; paired biopsies of 11 patients, baseline to cycle 2 day 1
  CD3+ and CD8+ T cells in tumor tissues (immunohistochemistry): significant increase
Advanced tumors; 125 mg
  best response of stable disease, number of patients: 2
Advanced tumors; 125 mg (n=2/8)
  patients with best response of durable stable disease for ≥18 weeks: 25%
Advanced tumors; 250 mg
  best response of stable disease, number of patients: 2
Advanced tumors; 250 mg (n=2/8)
  patients with best response of durable stable disease for ≥18 weeks: 25%
Advanced tumors; 750 mg
  best response of stable disease, number of patients: 3
Advanced tumors; 10 patients of 30
  patients with longer duration of treatment on E7046 compared with most recent prior anticancer therapy: 33%
Advanced tumors; all patients (n=30)
  disease control rate: 23%
  objective responses by irRECIST: no objective responses
  patients with best response of stable disease (irRECIST): 23%
Advanced tumors; all patients, range: 1.1–30
  median duration of treatment: 5.9 weeks
[4]; [11]
  circulating gene expression of CD274 (PD-L1) and PDCD1LG2 (PD-L2): increased expression
  circulating gene expression of EOMES, PTGER4 and IDO1: decreased expression
[4]; [12]
  number of genes modulated in blood out of a 92-immune-gene panel: 16
  number of serum cytokines and chemokines modulated out of a panel of 36: 14
[4]; cycle 1 day 15 compared with baseline, p=0.0015
  serum level of CXCL10: significantly upregulated
[4]; cycle 1 day 15 compared with baseline, p=0.0292
  serum level of CCL5: significantly upregulated
[4]; eight-color flow cytometry, data not shown
  major immune cell subsets in the blood (T cells, B cells, natural killer cells, MDSC): no significant changes
[5]
  growth of multiple mouse syngeneic tumor models: inhibited the growth
[6]; 125 to 750 mg
  exposure versus dose: dose proportional up to 500 mg, with no incremental increase at 750 mg
[6]; all four doses, cycle 1 day 8
  Free E7046 concentration versus Ki of EP4 inhibition: reached or exceeded the preclinical Ki value
[6]; daily oral dosing
  accumulation on multiple dosing: twofold to threefold
[6]; postdose, across all doses
  time to maximum drug concentration: ~ 2 hours
[7]
  FDG-PET signal compared with vehicle treatment: decreased the FDG-PET signal

## CN(C)CC(=O)N1CCC(c2ccc(NC(=O)c3nc(C#N)c[nH]3)c(C3=CCCCC3)c2)CC1 [JNJ-28312141]
Macrophage infiltration
  macrophage infiltration: substantially decreased macrophage infiltration

## CC1(C)CC=C(c2nc(C3CC(C)(C)OC(C)(C)C3)ccc2NC(=O)c2nc(C#N)c[nH]2)CC1 [JNJ-40346527]
[8]; 1/21 patients had complete response
  objective response rate: 5%
[8]; 11/21 patients
  patients who achieved stable disease: 55%

## CCCCC[C@H](O)/C=C/[C@H]1[C@H](O)CC(=O)[C@@H]1CCCCCCCO [PGE1-OH]
[9]
  expression of TNF-α and CXCL10: dose-dependent down-regulation; also recorded: dose-dependently suppressed
